# Laboratory results published in PubChem BioAssay.
# The source made the active and inactive calls.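 How the source made its calls, unless noted: active means viability at or under a set limit in both replicates, limit being median viability minus 3 SD (cut at about 48% in these data, passing the limit was not always enough); inconclusive means at or under the limit in just one replicate; inactive means at or above the limit in both replicates.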
# Tests used:
# [1] = reducers of endogenous Her2 protein level, primary screen, SKBR3 breast tumor cells, AlphaScreen, ATP viability (AID 461;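 active means Her2 level under about 52% in both replicate screens, with viability over 70% of control, limit read from the data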;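 on Her2 level: lower value means less Her2 protein in the cells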;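 on viability: percent of carrier control wells set as 100% viability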); details: 18-24 h, measured here: SKBR3 viability, ATP luminescence, at 10 µM
# [2] = target: Receptor tyrosine-protein kinase erbB-2 (Homo sapiens) (UniProt P04626); test: as above; details: 18-24 h, at 10 µM, stronger effect = lower value
# [3] = SK-BR-3 cell growth inhibitors, pilot screen, 24 h, human (AID 572;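 active means viability at or below 10% of carrier control in both of two separate runs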;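 further: compound exposure lasted between 18 and 24 h rather than exactly 24 h; 100% = carrier-treated control wells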); details: SK-BR-3 viability, CellTiter-Glo luminescence, at 10 µM, stronger effect = lower value
# [4] = HUVEC growth inhibition – cell-based, human, primary screen (AID 575;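 active means viability at or below 30% in both replicate assays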;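 further: 100% = median of untreated cell wells with 0.1% DMSO on each plate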); details: HUVEC proliferation, CellTiter-Glo luminescence, 72 h; at 10 µM; stronger effect = lower value
# Method in brief: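 material = primary HUVEC, no more than 12 passages | input = 1250 cells per well | controls = vehicle and MePR control wells | measured by = CTG luminescence | times = 72 h compound incubation | format = collagen-coated 384-well format | read-out = % viability vs DMSO wells | doses = single 10 µM dose, 0.1% DMSO, from 5x medium stock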
# [5] = growth inhibitors of H69AR lung tumor, primary screen, human, duplicate replicates (AID 580); details: H69AR lung tumor cells viability, ATP luminescence, 72 h; at 10 µM; stronger effect = lower value;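 further: 100% = mean luminescence of untreated wells and 0% = no signal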
# [6] = reversal of MRP1-mediated doxorubicin resistance, pilot screen, H69AR cells, doxorubicin co-treatment (AID 601;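 active means viability loss from added drug above about 55%, and viability with drug at most 40%, in both replicates, limit read from the data, passing the limit was not always enough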); details: CellTiter-Glo, 72 h, at 10 µM; for differential viability (reversal): stronger effect = higher value
# [7] = 384-well plate pilot, post-Golgi transport modulator project, inhibition of yeast transport mutant growth (AID 636; in the data active means inhibition above about 31%); details: absorbance 615 nm, about 18 h, stronger effect = higher value
# [8] = growth suppression of yeast trafficking mutant, preliminary HTS, modulators of trafficking downstream of Golgi apparatus project, 1536-format plate, OD 615 nm (AID 637; in the data active means inhibition above about 30%); details: yeast transport mutant growth, absorbance 615 nm, 18 h; stronger effect = higher value
# [9] = H69AR cells + 2 uM doxorubicin, measured here: viability with 2 uM doxorubicin, stronger effect = lower value
# [10] = H69AR cells, compound alone cytotoxicity
# Sequence of Receptor tyrosine-protein kinase erbB-2 (Homo sapiens) (P04626 whole entry, looked up): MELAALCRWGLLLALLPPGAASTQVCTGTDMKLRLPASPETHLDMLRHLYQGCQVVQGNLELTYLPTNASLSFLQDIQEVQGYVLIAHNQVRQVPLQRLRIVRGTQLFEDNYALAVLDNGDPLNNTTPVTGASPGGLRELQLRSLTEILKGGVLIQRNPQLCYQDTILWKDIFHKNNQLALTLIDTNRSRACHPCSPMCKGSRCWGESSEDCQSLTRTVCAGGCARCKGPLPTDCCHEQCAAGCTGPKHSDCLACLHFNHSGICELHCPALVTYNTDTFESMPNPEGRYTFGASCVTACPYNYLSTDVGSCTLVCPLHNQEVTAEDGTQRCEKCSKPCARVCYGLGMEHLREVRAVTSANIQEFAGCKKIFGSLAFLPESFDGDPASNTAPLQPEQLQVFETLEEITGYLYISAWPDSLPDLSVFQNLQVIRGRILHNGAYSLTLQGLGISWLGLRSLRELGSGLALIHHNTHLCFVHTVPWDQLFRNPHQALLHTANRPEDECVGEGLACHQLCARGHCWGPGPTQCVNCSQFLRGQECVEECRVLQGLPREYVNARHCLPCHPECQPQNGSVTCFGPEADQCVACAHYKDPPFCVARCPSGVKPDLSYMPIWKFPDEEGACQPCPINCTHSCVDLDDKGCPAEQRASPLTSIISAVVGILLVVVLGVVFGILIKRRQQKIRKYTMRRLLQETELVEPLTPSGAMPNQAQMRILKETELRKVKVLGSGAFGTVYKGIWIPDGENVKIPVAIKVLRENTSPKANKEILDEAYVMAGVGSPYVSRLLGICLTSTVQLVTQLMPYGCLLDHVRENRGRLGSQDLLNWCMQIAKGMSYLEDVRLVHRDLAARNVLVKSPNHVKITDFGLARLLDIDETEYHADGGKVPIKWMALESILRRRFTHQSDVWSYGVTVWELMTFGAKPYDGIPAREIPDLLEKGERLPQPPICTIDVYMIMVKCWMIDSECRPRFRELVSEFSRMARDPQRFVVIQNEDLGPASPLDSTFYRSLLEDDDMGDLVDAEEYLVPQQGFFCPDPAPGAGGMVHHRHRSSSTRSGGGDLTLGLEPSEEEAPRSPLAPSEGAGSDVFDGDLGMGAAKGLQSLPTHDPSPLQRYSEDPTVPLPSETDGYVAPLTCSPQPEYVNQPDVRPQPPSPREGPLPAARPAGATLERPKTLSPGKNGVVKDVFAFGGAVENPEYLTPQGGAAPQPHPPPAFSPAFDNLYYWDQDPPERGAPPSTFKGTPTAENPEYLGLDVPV
Compound,viability [1] [%],Her2 level [2],viability [3],viability [4],viability [5],differential viability (reversal) ([6]; H69AR cells + 2 uM doxorubicin),"viability [6, 9] [%]","viability [6, 10] [%]",inhibition [7],inhibition [8]
CN(C)c1ccc(C(=O)OCC(=O)NC2CCCCC2)cc1,106,97% (inactive),106% (inactive),98.1% (inactive),91.5% (inactive),8.63% (inactive),82.9,91.5,-5.6% (inactive),5.81% (inactive)
Cc1cnc(C(=O)Nc2ccc(N3CCN(C(=O)OC(C)(C)C)CC3)cc2)cn1,109,106% (inactive),109% (inactive),100% (inactive),115% (inactive),15.1% (inactive),99.9,115,-5.84% (inactive),-6.51% (inactive)
O=C(COc1ccccc1)Nc1ccccc1N1CCN(c2ccccc2)CC1,80,86% (inactive),80% (inactive),96% (inactive),84.2% (inactive),1.58% (inactive),82.6,84.2,-4.27% (inactive),2.62% (inactive)
O=C(NCCSCc1ccco1)Nc1cccc(Cl)c1,83.5,95% (inactive),83.5% (inactive),63.6% (inactive),86.3% (inactive),2.05% (inactive),84.2,86.3,-5.33% (inactive),-3.97% (inactive)
Cc1sc2nc(SCC(=O)NCc3ccco3)n(CCc3ccccc3)c(=O)c2c1C,102,86.5% (inactive),102% (inactive),58.3% (inactive),40% (active),-14.2% (inactive),54.2,40,-6.27% (inactive),0.82% (inactive)
O=C(C1=C(O)C(=O)N(Cc2ccccc2)C1c1ccncc1)c1ccco1 (stereo not given),97.5,111% (inactive),97.5% (inactive),109% (inactive),104% (inactive),3.21% (inactive),101,104,-0.26% (inactive),-5.33% (inactive)
COc1cc(Cn2c(-c3nonc3N)nc3ccccc32)ccc1C,104,71.5% (inactive),104% (inactive),38.9% (inactive),17.8% (active),-29.2% (inactive),47.1,17.8,-3.92% (inactive),1.59% (inactive)
COc1ccccc1-n1c(SCC(=O)Nc2ccc3c(c2)OCO3)nc2c(c1=O)SCC2,82.5,112% (inactive),82.5% (inactive),85% (inactive),87.4% (inactive),0.71% (inactive),86.7,87.4,-0.55% (inactive),23.5% (inactive)
Cc1ccccc1C(=O)NC1CCN(Cc2nnnn2Cc2ccccc2)CC1,93.5,78% (inactive),93.5% (inactive),91.3% (inactive),98.2% (inactive),2.56% (inactive),95.6,98.2,-4.46% (inactive),3.49% (inactive)
Cc1ccccc1OCc1nnc(SCC(=O)NCc2ccccc2)n1C,96,84.5% (inactive),96% (inactive),88.4% (inactive),104% (inactive),8.75% (inactive),95.2,104,-4.66% (inactive),-3.02% (inactive)
COc1cccc(-c2cc(C(=O)N3CCCc4ccccc43)no2)c1,110,89.5% (inactive),110% (inactive),94.6% (inactive),92.4% (inactive),5.08% (inactive),87.4,92.4,-6.49% (inactive),-0.83% (inactive)
COc1cccc(OC)c1C(=O)N1CCOCC1,100,87.5% (inactive),100% (inactive),92.1% (inactive),100% (inactive),15% (inactive),85.1,100,-1.84% (inactive),-0.81% (inactive)
Cc1nc2c(c(=O)n1CC1CCCO1)c1nc3ccccc3nc1n2CC(C)C (stereo not given),96.5,89.5% (inactive),96.5% (inactive),104% (inactive),84.2% (inactive),-9.93% (inactive),94.1,84.2,2.63% (inactive),0.81% (inactive)
CCOC(=O)C1=C(N)OC2=C(C(=O)CC(C)(C)C2)C1c1ccoc1 (stereo not given),80,107% (inactive),80% (inactive),112% (inactive),96.3% (inactive),8.7% (inactive),87.7,96.3,-5.53% (inactive),-8.33% (inactive)
Cc1c(NS(=O)(=O)c2ccc3c(c2)n(C)c(=O)n3C)c(=O)n(-c2ccccc2)n1C,113,93% (inactive),113% (inactive),87.3% (inactive),94.2% (inactive),3.4% (inactive),90.8,94.2,-4.67% (inactive),-0.98% (inactive)
CCOC(=O)C1=C(C)NC(=O)C(C#N)C1c1ccco1 (stereo not given),104,85% (inactive),104% (inactive),92.6% (inactive),90% (inactive),-0.555% (inactive),90.6,90,-4.8% (inactive),-1.31% (inactive)

Compound,viability [1] [%],Her2 level [2],viability [3],viability [4],viability [5],differential viability (reversal) ([6]; H69AR cells + 2 uM doxorubicin),"viability [6, 9] [%]","viability [6, 10] [%]",inhibition [7],inhibition [8]
CC(C)(C)c1nc(CN2CCOCC2)ccc1O,109,96.5% (inactive),109% (inactive),106% (inactive),101% (inactive),4.21% (inactive),96.6,101,-7.03% (inactive),-0.82% (inactive)
Cc1ccc(OCC(=O)N2CCN(C(=O)CCC3CCCC3)CC2)cc1,104,93.5% (inactive),104% (inactive),94.6% (inactive),86.6% (inactive),-13.4% (inactive),100,86.6,-6.89% (inactive),-2.33% (inactive)
Cc1ccc2nc(SC(C)C(=O)N3CCCC3)[nH]c2c1 (stereo not given),87.5,108% (inactive),87.5% (inactive),91.4% (inactive),97.6% (inactive),6.04% (inactive),91.6,97.6,-0.92% (inactive),-6.35% (inactive)
Cc1nc(SC2C=CS(=O)(=O)C2)n[nH]1 (stereo not given),104,88% (inactive),104% (inactive),99.7% (inactive),86.3% (inactive),-13.9% (inactive),100,86.3,-7.07% (inactive),3.11% (inactive)
COCCNC(=O)c1ccc(CS(=O)(=O)c2ccc(OC)cc2)o1,97,121% (inactive),97% (inactive),87% (inactive),109% (inactive),15.8% (inactive),93.5,109,-1.03% (inactive),2.67% (inactive)
CC(NC(=O)c1ccco1)c1ccc2c(c1)OCCO2 (stereo not given),116,95.5% (inactive),116% (inactive),90.7% (inactive),96.3% (inactive),9.19% (inactive),87.1,96.3,-5.73% (inactive),-1.43% (inactive)
CC(C)=CCSc1nnc(CCNC(=O)OC(C)(C)C)o1,96,85.5% (inactive),96% (inactive),87.2% (inactive),96.6% (inactive),17.2% (inactive),79.3,96.6,-4.8% (inactive),16.6% (inactive)
O=C(CS(=O)(=O)c1cn(Cc2ccc(Cl)cc2)c2ccccc12)N1CCOCC1,84,92.5% (inactive),84% (inactive),105% (inactive),97% (inactive),8.43% (inactive),88.6,97,-1.87% (inactive),-2.62% (inactive)
O=C(NCC1COc2ccccc2O1)c1ccc(NC(=O)c2ccco2)cc1 (stereo not given),85.5,83% (inactive),85.5% (inactive),105% (inactive),99.1% (inactive),6.69% (inactive),92.4,99.1,0% (inactive),-2.33% (inactive)
COc1ccc(CN(C(=O)c2ccccc2OC)C2CCS(=O)(=O)C2)cc1 (stereo not given),95,90.5% (inactive),95% (inactive),115% (inactive),96.8% (inactive),7.03% (inactive),89.8,96.8,-0.53% (inactive),9.34% (inactive)
COc1ccccc1CCNC(=O)C1CCCO1 (stereo not given),108,97% (inactive),108% (inactive),92.1% (inactive),98.9% (inactive),7.17% (inactive),91.7,98.9,-6.18% (inactive),-11.3% (inactive)
CCOC(=O)Cn1c(CN2CCOCC2)nc2c1c(=O)[nH]c(=O)n2C,95,109% (inactive),95% (inactive),97.5% (inactive),99.7% (inactive),0.165% (inactive),99.5,99.7,-3.72% (inactive),-0.67% (inactive)
CCOC(=O)c1sc2nc3c(cc2c1N)COC(C)(C)C3,97,92% (inactive),97% (inactive),111% (inactive),98.4% (inactive),3.91% (inactive),94.5,98.4,-6.4% (inactive),-3.23% (inactive)
CC(C)[C@H](NC(=O)NCc1ccc(Cl)cc1)C(=O)O,86,77% (inactive),86% (inactive),89.1% (inactive),103% (inactive),11.2% (inactive),91.9,103,-4% (inactive),-4.75% (inactive)
COc1ccc(S(=O)(=O)NC2CCCCC2)c(C)c1C,104,91% (inactive),104% (inactive),90% (inactive),96.3% (inactive),8.58% (inactive),87.7,96.3,-2.89% (inactive),-2.9% (inactive)
